How the values were obtained:
[1] = (§1) Partition coefficient (logP) measured in a mixture of 1-octanol/phosphate buffer (0.1 M, pH 7.4); type: physicochemical
How it was run: (§2)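 Labeled ester or metabolite added to 1:1 1-octanol/0.1 M phosphate buffer pH 7.4, shaken vigorously, equilibrated 1 h at room temperature. Phase radioactivity counted by gamma or liquid scintillation counter, purity checked by TLC. Value = organic/aqueous concentration ratio.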

[2] = as §1; type: physicochemical; how it was run: as §2; remark: listed apart in the source
[3] = First-order hydrolysis rate constant in rat cerebral cortical homogenate at a unit tissue concentration (g/mL) without inhibitor; type: ADME, tissue-based
How it was run: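 Rat (Wistar, male, 8 wk, 210-230 g, n=3) cerebral cortex homogenized in ice-cold 0.1 M phosphate buffer pH 7.4 and diluted. Labeled ester (15 kBq) added to start reaction. Unchanged ester and metabolite separated by TLC and quantified by phosphor imaging. Rate = −ln(A2/A1)/(T2−T1)/C. Statistics by Games-Howell test.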

[4] = biological target: T1, Acetylcholinesterase (Rattus norvegicus) (UniProt P37136); assay: Specificity for rat brain acetylcholinesterase as rate of hydrolysis using BW284c51
T1 sequence (whole entry): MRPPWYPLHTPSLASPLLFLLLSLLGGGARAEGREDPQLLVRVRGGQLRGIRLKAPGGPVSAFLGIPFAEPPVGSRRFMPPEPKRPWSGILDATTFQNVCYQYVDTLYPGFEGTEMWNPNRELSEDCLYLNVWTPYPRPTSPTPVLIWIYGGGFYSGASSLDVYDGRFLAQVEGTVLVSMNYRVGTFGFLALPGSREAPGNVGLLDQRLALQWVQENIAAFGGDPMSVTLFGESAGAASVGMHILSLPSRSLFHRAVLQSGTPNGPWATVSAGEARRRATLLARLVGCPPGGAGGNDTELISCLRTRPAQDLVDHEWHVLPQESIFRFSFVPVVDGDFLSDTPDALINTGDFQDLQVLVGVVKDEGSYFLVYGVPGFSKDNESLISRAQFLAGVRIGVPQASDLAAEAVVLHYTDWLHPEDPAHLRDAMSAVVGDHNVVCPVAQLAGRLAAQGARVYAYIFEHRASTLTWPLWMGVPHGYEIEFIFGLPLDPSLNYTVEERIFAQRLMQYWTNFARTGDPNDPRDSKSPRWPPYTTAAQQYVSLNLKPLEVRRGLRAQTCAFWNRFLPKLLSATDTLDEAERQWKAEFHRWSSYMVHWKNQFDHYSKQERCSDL
How it was run: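 Rat cerebral cortex homogenate (Wistar, male, 8 wk, n=3) in 0.1 M phosphate buffer pH 7.4, run with labeled ester (15 kBq) with or without BW284c51 (30 nM). Hydrolysis rate measured by TLC and phosphor imaging of remaining ester. Specificity = […].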

[5] = tested as the 11C-labelled form
[6] = tested as the 18F-labelled form

CC(=O)OCC1CCN(CC[18F])CC1
logD [1]: 0.04 | logD [2]: -1.3 | Total rate [3]: 1.67 min⁻¹

CCC(=O)OC1CCN(C)CC1
Specificity [4, 5]: 82%

CC(=O)OC1CCN([11CH3])CC1
logD [1]: -0.3 | logD [2]: -2.2 | Total rate [3]: 1.73 min⁻¹

CC(=O)OC1CCN(C)CC1
Specificity [4, 5]: 97%

CC(=O)OC1CCN(CC[18F])CC1
logD [1]: -0.11 | logD [2]: -1.9 | Total rate [3]: 0.1 min⁻¹

CC(=O)OCC1CCN(CCF)CC1
Specificity [4, 6]: 86%

CCC(=O)OC1CCN([11CH3])CC1
logD [1]: -0.22 | logD [2]: -2.2 | Total rate [3]: 0.41 min⁻¹

CC(=O)OC1CCN(CCF)CC1
Specificity [4, 6]: 65%
